According to the RNAGym collection of RNA variant scans (doi:10.1126/science.aae0568):
This sample holds only a part of the variants without activity.

B1: tRNA (parent)
chain: GUUCCGUUGGCGUAAUGGUAACGCGUCUCCCUCCUAAGGAGAAGACUGCGGGUUCGAGUCCCGUACGGAACG

Variants of: B1
Assay: yeast fitness relative to wild type (ratio to wild type); higher = fitter; tRNA-Arg(CCU), competitive growth, 37 C, YPD
Procedure, shortened: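 Genotype frequency changes were the basis for Darwinian fitness relative to wild type. The frequencies came from 100-nucleotide paired-end sequencing of gene amplicons from the start population and each end population of pooled yeast strains with tRNA-Arg(CCU) gene variants at the native locus. Competition ran in YPD at 37°C for 24 hours in six replicates, genotypes needed ≥ 100 starting reads, and estimates < 0.5 were set to 0.5.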
Variant U3G A70U has a yeast fitness of 0.831. For U3C U19A G50C C62G C66U, the yeast fitness was 0.575. For U3G G9C C33G G63A, the yeast fitness was 0.606. Variant U3G G10C C46U G48A has a yeast fitness of at most 0.5. With U3C G23A the yeast fitness was 0.701. In the case of U3G C31U C49U G50A, the yeast fitness is reported as at most 0.5. For U3G C11A G52A C66G G68C, the yeast fitness was at most 0.5. U3C U19C C24A G58A showed a yeast fitness of at most 0.5. In the case of U3G C11G G44A G48A, the yeast fitness is reported as at most 0.5. U3G C22A showed a yeast fitness of 0.682. In the case of U3C U13A C31U G41A C66A, the yeast fitness is reported as at most 0.5. For U3C G63C U64C, the yeast fitness was 0.631. With U3C G25A the yeast fitness was 0.968. Work on U3G A65G yielded a yeast fitness of 1.1. For U3G A15G G23A U47C, the yeast fitness was at most 0.5. Variant U3G A45G C49G has a yeast fitness of 0.633. With U3G C33A G52A the yeast fitness was 0.651. With U3C G17C A40G U54C the yeast fitness was 0.59. For U3C U19A A43G, the yeast fitness was 0.677. Work on U3G C11U A43U A57U C66A yielded a yeast fitness of at most 0.5. U3C G23A U35G A42G gave a yeast fitness of at most 0.5. Work on U3G C49U G58A yielded a yeast fitness of 0.901. Work on U3C U13A C31U G41A A70C yielded a yeast fitness of 0.639. In the case of U3G A45C A70U, the yeast fitness is reported as 0.857. Variant U3G C49G has a yeast fitness of 0.809. In the case of U3G C49A, the yeast fitness is reported as 0.655. U3C U16G C30U C33U U47C showed a yeast fitness of at most 0.5. U3C G12A U28C A37C A45U G48C showed a yeast fitness of at most 0.5. In the case of U3G C4G G6C C29A A36C G52C, the yeast fitness is reported as at most 0.5. Variant U3C U19C has a yeast fitness of 0.929. In the case of U3C U19A, the yeast fitness is reported as 1.03. With U3G C11U A40U the yeast fitness was 0.529. U3G C5U U32C G41C C49U U59G gave a yeast fitness of at most 0.5. With U3C U16A C30U A40C the yeast fitness was at most 0.5. Variant U3G C5U U26A G68A has a yeast fitness of at most 0.5. Variant U3C G17C C29G C49G has a yeast fitness of 0.885. In the case of U3G C4U A14U A15U A20C C33G A40U C61G, the yeast fitness is reported as 0.577. Variant U3G C11A C34G A45C G52C has a yeast fitness of 0.546. With U3C U59C A69C the yeast fitness was 1.02. Variant U3C G38C A65U C66U has a yeast fitness of 0.555. U3C U26G G63A gave a yeast fitness of at most 0.5. U3G C27A A65U showed a yeast fitness of at most 0.5. Work on U3G C60G yielded a yeast fitness of 0.577. With U3G C60U the yeast fitness was 0.66. U3C G23C C62G gave a yeast fitness of 0.535. In the case of U3C U8C A69U, the yeast fitness is reported as 0.81. U3C U7G A14C C31A G50A G52C A65C gave a yeast fitness of at most 0.5. Work on U3G C27A C61A C62U yielded a yeast fitness of at most 0.5. U3G C5U G6A A65U gave a yeast fitness of at most 0.5. U3G G6A A14G G38C G41C C62G showed a yeast fitness of at most 0.5. Variant U3G A43G C55A has a yeast fitness of 0.536. With U3G G10A A21C U28A G68C the yeast fitness was at most 0.5. U3C U13C C24U G52A showed a yeast fitness of 0.576. U3G C24U C31U C61U showed a yeast fitness of 0.57. U3C U13C C31U showed a yeast fitness of 0.801. Work on U3G C11A U13C C33A A42U C55A yielded a yeast fitness of at most 0.5. With U3C U28A C34U U47C C60U the yeast fitness was at most 0.5. With U3C G12C A20G A43G C61U the yeast fitness was at most 0.5. Variant U3G C22G C29A has a yeast fitness of at most 0.5. With U3G C33U A37C A65C the yeast fitness was at most 0.5. U3C U7A U28G A43U G56C A57U G67A showed a yeast fitness of at most 0.5. In the case of U3C G50C, the yeast fitness is reported as 0.714. In the case of U3G C4A C11G C31G, the yeast fitness is reported as 0.533. U3G G6C C30U C33G A36C A40U showed a yeast fitness of at most 0.5. U3C U7C U35C showed a yeast fitness of 0.505. Work on U3G C29A U35G G51A yielded a yeast fitness of at most 0.5. With U3G C27G U35C the yeast fitness was at most 0.5. With U3G C24U C34U A40G C55G the yeast fitness was at most 0.5. Work on U3C U26A yielded a yeast fitness of 0.856. In the case of U3C U26G, the yeast fitness is reported as 0.868. In the case of U3C U13C G51C, the yeast fitness is reported as at most 0.5. Variant U3C U7A G44C C61U C62U G63C U64A C66U A69G has a yeast fitness of at most 0.5. For U3G A43C G48A A70C, the yeast fitness was 0.617. U3C U13C A21G A43U gave a yeast fitness of 0.708. With U3G A36C A45C G58A G68C the yeast fitness was at most 0.5. In the case of U3C U47C C49U G51A, the yeast fitness is reported as at most 0.5. Work on U3G C5U U32C G41C C49U G67A yielded a yeast fitness of at most 0.5. Work on U3C U13A C31U G41A C61G yielded a yeast fitness of at most 0.5. In the case of U3G C11U A70G, the yeast fitness is reported as 0.576. For U3C U13A A20C C30G C31A, the yeast fitness was at most 0.5. For U3C G25C C34U G56A, the yeast fitness was at most 0.5. Variant U3G C11U A45U has a yeast fitness of 0.559. In the case of U3G C22A C24U U35G A45U G56A, the yeast fitness is reported as at most 0.5. For U3G C4U U35A G58A G67U, the yeast fitness was at most 0.5. U3G A14G G39C showed a yeast fitness of at most 0.5. Variant U3G C30G G56A has a yeast fitness of at most 0.5. In the case of U3G A15G C24G G50A C55U C61U A65U, the yeast fitness is reported as at most 0.5. U3C U26A C33U C49U gave a yeast fitness of at most 0.5. In the case of U3G C4G C22U C29U A65G, the yeast fitness is reported as at most 0.5. Work on U3C G25C C62U G68A yielded a yeast fitness of 0.796. For U3C U16G U19A A43C A57U, the yeast fitness was at most 0.5. For U3G C27G C49G A70G, the yeast fitness was at most 0.5. With U3C G18A U32G A43C G51A the yeast fitness was 0.626. Work on U3C G38A C61U yielded a yeast fitness of 0.564. For U3G C24A C30U A57C A69U, the yeast fitness was at most 0.5. U3C U8G U32A C33G C61U C62U gave a yeast fitness of 0.561. Work on U3C G51C C66U yielded a yeast fitness of at most 0.5. U3G A42C G67C gave a yeast fitness of at most 0.5. In the case of U3G C11G U13A C30G C66U A69U, the yeast fitness is reported as at most 0.5. In the case of U3C G25A G68C A69G, the yeast fitness is reported as 1.08. In the case of U3C U8G U32A C33G U53A A69C, the yeast fitness is reported as at most 0.5. Variant U3G C4G G6C C29A A36C C62U has a yeast fitness of at most 0.5. Work on U3C G41A yielded a yeast fitness of 0.879. Variant U3C G41C has a yeast fitness of 0.824. For U3G C11U C22A, the yeast fitness was at most 0.5. Variant U3G A20C G44C U47C C61U has a yeast fitness of at most 0.5. U3C U28G G39C showed a yeast fitness of at most 0.5. U3G C55U C66U showed a yeast fitness of at most 0.5. U3C G39C gave a yeast fitness of 0.695. With U3C G25C A37U G44A the yeast fitness was 0.705. Work on U3C U53C yielded a yeast fitness of 0.78. In the case of U3C U16G, the yeast fitness is reported as 0.823. For U3C U28A, the yeast fitness was 0.832. With U3C U54C C61G the yeast fitness was 0.577. With U3G C22U C27U G56A the yeast fitness was at most 0.5. U3G C11U U19C A20U A43U C62G C66A A69C gave a yeast fitness of at most 0.5. With U3G A45C U54C A69U the yeast fitness was 0.793. In the case of U3G A43G A45U, the yeast fitness is reported as 0.539. With U3G C30A the yeast fitness was 0.868. Work on U3G C30G yielded a yeast fitness of at most 0.5. U3C U13C U16A A42G C49G U54C G63C A70U showed a yeast fitness of 0.532. For U3G C31A A45C, the yeast fitness was at most 0.5. With U3C G12A C29G C34U A36C G56C the yeast fitness was at most 0.5. Work on U3G C31U C34U C46G yielded a yeast fitness of at most 0.5. Work on U3G A57G yielded a yeast fitness of 0.908. U3G C5U U26A G38A C55A C66U gave a yeast fitness of 0.568. Work on U3C U8C A45U yielded a yeast fitness of 0.721. In the case of U3G A21G C31G C33U A43U G56A A69U, the yeast fitness is reported as at most 0.5. With U3G C4A A40U U54C the yeast fitness was at most 0.5. Work on U3C G17A C60A C66U yielded a yeast fitness of at most 0.5. For U3G A14U, the yeast fitness was 0.629. For U3G A14C, the yeast fitness was 0.773. For U3C U16G U19A A43C C49U A57U, the yeast fitness was at most 0.5. Work on U3G C5U C62A yielded a yeast fitness of at most 0.5. In the case of U3G C22U A57G C60A A65U, the yeast fitness is reported as 0.63. Variant U3C U19A A69U has a yeast fitness of 0.865. Variant U3C U26G C33A C61U has a yeast fitness of at most 0.5. Work on U3C G17A C29U C33U C60G yielded a yeast fitness of at most 0.5. Variant U3G C55A G58A has a yeast fitness of at most 0.5. U3C U13A A40C showed a yeast fitness of at most 0.5. U3G C5G G10A C30A C31G U47G C49A C60U G67A gave a yeast fitness of at most 0.5. Work on U3C G25A A42C yielded a yeast fitness of at most 0.5. Variant U3C G18A U32G A37G A43C G51A has a yeast fitness of at most 0.5. U3C G68C showed a yeast fitness of 0.845. U3C G68A gave a yeast fitness of 0.866. With U3C U8A U13C the yeast fitness was at most 0.5. With U3G A21G C62U the yeast fitness was 0.538. Work on U3G A14U A15U A20C C33G A40U C61G yielded a yeast fitness of 0.543. Work on U3G A37C A42U A43G G58C C62U yielded a yeast fitness of at most 0.5. U3C G44C U59A showed a yeast fitness of at most 0.5. For U3C U32C A42U, the yeast fitness was 0.686. Variant U3G C27U U35G A42U has a yeast fitness of at most 0.5. Variant U3G C30G C62U has a yeast fitness of at most 0.5. With U3C U32A G41A C46U the yeast fitness was at most 0.5. With U3C U47G U64A the yeast fitness was at most 0.5. For U3G C49G C60G C62G G63A, the yeast fitness was at most 0.5. In the case of U3G A21G G38C C49U A69C, the yeast fitness is reported as at most 0.5. In the case of U3C G67U, the yeast fitness is reported as 0.839. U3C G67C gave a yeast fitness of 0.783. U3G A36G A43G showed a yeast fitness of 0.735. Work on U3C U8C A14G U28G A36U C46U C61U yielded a yeast fitness of 0.549. With U3G C30G A40G the yeast fitness was 0.836. U3G C5U U32A C33U gave a yeast fitness of 0.595. U3G G12A C27A C29G U53A C60A A69C gave a yeast fitness of at most 0.5. U3G C4G C49G showed a yeast fitness of 0.826. Work on U3C U64A yielded a yeast fitness of 0.792. U3C U64C gave a yeast fitness of 1.04.
